Published values of several laboratories.
Protocols differ between the studies behind these lines.
Cell line: HCT-116
Observed: cell growth or viability

Cc1cc2c(C(N)=O)cccc2n1-c1nc2c(c(NCc3ccccn3)n1)CCCN2
IC50 (ATP luminescence; 72 h): 0.8 µM

COc1ccc2c(-c3nc(-c4ccccc4)no3)nn(Cc3ccncc3)c2c1
IC50 (48 h): 10.8 µM

Clc1ccc(-c2cc(CNc3cccc4cccnc34)on2)c(Cl)c1
IC50 (MTS; 72 h): > 100 µM

O=C(C=Cc1ccc(OCCCOc2ccc(C=CC(=O)c3cccs3)cc2)cc1)c1cccs1
IC50 (MTT; 48 h): 120 µM

C#Cc1cccc(Nc2ncnc3cc(OCCOC)c(OCCOC)cc23)c1
IC50 (LDH; 48 h): 5.14 µM

O=[N+]([O-])c1cc(I)c(O)c(C=NNc2ccc(Cl)cc2)c1
IC50 (MTT; 24 h): 13.9 µM

Cc1cc2c(C(N)=O)nccc2n1-c1nc2c(c(NCc3ccccc3)n1)CCCN2
IC50 (ATP luminescence; 72 h): 2.3 µM

O=C1C(=Nc2ccc(Cl)cc2)c2ccccc2N1Cc1ccc([N+](=O)[O-])cc1
IC50 (MTT; 48 h): 1.75 µM

OCn1ccnc1
IC50 (MTT; 24 h): 10.7 µM

FC(F)(F)c1cc(OCc2cc(-c3ccccc3)no2)c2ccccc2n1
IC50 (MTS; 72 h): > 100 µM

COc1ccc2c(-c3ncc(-c4ccccc4)o3)nn(Cc3ccccc3)c2c1
IC50 (48 h): 80.9 µM

Cc1cccc([N+](=O)[O-])c1N=C1SCC(=O)N1c1nnc(-c2ccc(C(F)(F)F)cc2N=C2SCC(=O)N2c2c(C)cccc2[N+](=O)[O-])s1
IC50 (MTT): 61.2 µM

COc1cccc2c1C(=O)c1c(O)c3c(c(O)c1C2=O)C[C@@](O)(C(=O)CO)C[C@@H]3O[C@H]1C[C@H](N)[C@H](O)[C@H](C)O1
IC50 (MTT; 72 h): 0.2 µM

O=C(C=Cc1ccc(OCCCCOc2ccc(C=CC(=O)c3cccs3)cc2)cc1)c1cccs1
IC50 (MTT; 48 h): 278 µM

FC(F)(F)c1cc(OCc2cc(-c3ccccn3)no2)c2ccccc2n1
IC50 (MTS; 72 h): > 100 µM

COc1ccc(CNC(=O)Cn2cc(COc3ncnc4[nH]cnc34)nn2)cc1
IC50 (MTT): > 100 µM

O=C1CS/C(=N\c2cc(C(F)(F)F)ccc2-c2nnc(N3C(=O)CS/C3=N\c3cccc(Cl)c3)s2)N1c1cccc(Cl)c1
IC50 (MTT): 57.1 µM

N/C(=N\O)c1ccc(-c2cc(CNc3cccc4cccnc34)on2)cc1
IC50 (MTS; 72 h): > 100 µM

O=C1C(=Nc2ccc(Cl)cc2)c2ccccc2N1Cc1cccc(Cl)c1
IC50 (MTT; 48 h): 7.71 µM

O=C(CSc1nc2ccccc2s1)N/N=C/c1ccc(OCC(=O)Nc2cccc(Cl)c2)cc1
IC50 (MTS; 72 h): > 100 µM

COc1cccc2c1C(=O)c1c(O)c3c(c(O)c1C2=O)C[C@@](O)(C(=O)CO)C[C@@H]3O[C@H]1C[C@H](N)[C@H](O)[C@H](C)O1
IC50 (MTT): 41.2 µM

O=C1/C(=C/c2ccc([N+](=O)[O-])cc2[N+](=O)[O-])NC(=S)N1c1ccccc1
IC50 (MTT): 98.5 µg/mL

COc1cccc(NC(=S)N/N=C/c2cccc3cc4ccccc4nc23)c1
IC50 (MTT; 48 h): 49.6 µM

c1ccc2c(c1)ncn2Cn1cncn1
IC50 (MTT; 24 h): 102 µM

Cc1cc2c(C(N)=O)cccc2n1-c1nc(NCc2ccccc2)c2c(n1)NC(C)CC2 (stereo not shown)
IC50 (ATP luminescence; 72 h): 0.9 µM

Cc1cc(NS(=O)(=O)c2ccc(NC(=O)/C(C#N)=C/c3ccc(N4CCCCC4)cc3)cc2)no1
IC50 (MTT; 48 h): 14.5 µM

C#CCn1c(C2CC(c3ccc(F)cc3)=NN2C(C)=O)nc2ccccc21 (stereo not shown)
IC50 (LDH; 48 h): 6.85 µM

CC1(P2(=O)CCCCC2)CCCCC1
IC50 (MTT; 72 h): 69.3 µM

CC(C)CNC(=S)N/N=C/c1cccc2cc3ccccc3nc12
IC50 (MTT; 48 h): > 50 µM

COc1ccc(N(Cc2nc(-c3ccc(F)cc3)cs2)C(=O)CCCCCC(=O)NO)cc1
IC50 (MTT; 72 h): 3.2 µM

O=c1cc(OCc2cc(-c3ccccc3)no2)c2ccccc2o1
IC50 (MTS; 72 h): > 100 µM

Fc1ccc2c(-c3nnc(Cc4ccccc4)s3)nn(Cc3ccc(Cl)cc3Cl)c2c1
IC50 (48 h): 85.1 µM

O=[N+]([O-])c1cc(Br)c(O)c(C=NNc2ccccc2)c1
IC50 (MTT; 24 h): 11.7 µM

CC(C)c1ccc(/C=C2\NC(=S)N(c3ccccc3)C2=O)cc1
IC50 (MTT): 63.2 µg/mL

O=C(CSc1nc2ccccc2s1)N/N=C/c1ccc(OCC(=O)Nc2cccc(Br)c2)cc1
IC50 (MTS; 72 h): > 100 µM

CC(C)c1cccc(C(C)C)c1N=C1C(=O)N(Cc2ccc(Br)cc2)c2ccccc21
IC50 (MTT; 48 h): 37.4 µM

COC(=O)c1ccc2c(c1)NC(=O)/C2=C(\Nc1ccc(N(C)C(=O)CN2CCN(C)CC2)cc1)c1ccccc1
IC50 (MTT; 24 h): 1.88 µM

O=C1/C(=C/c2ccc(O)cc2O)NC(=S)N1c1ccccc1
IC50 (MTT): 91.3 µg/mL

O=C1Nc2ccccc2C1=Nc1cccc(Cl)c1
IC50 (MTT; 48 h): > 100 µM

c1ccc(Cn2nc(-c3ncc(-c4ccccc4)s3)c3ccccc32)cc1
IC50 (48 h): 50.6 µM

OCn1cncn1
IC50 (MTT; 24 h): 48.8 µM

O=C1Nc2ccccc2C1=Nc1ccccc1Br
IC50 (MTT; 48 h): > 100 µM

O=C1CS/C(=N\c2ccccc2Cl)N1c1nnc(-c2ccc(C(F)(F)F)cc2/N=C2\SCC(=O)N2c2ccccc2Cl)s1
IC50 (MTT): 57.9 µM

O=c1[nH]cc(F)c(=O)[nH]1
IC50 (MTT; 48 h): 17 µM

CONC(=O)c1cccc2c1cc(C)n2-c1nc2c(c(NCc3ccccc3)n1)CCCN2
IC50 (ATP luminescence; 72 h): 0.7 µM

O=[N+]([O-])c1ccc(NC(=S)N/N=C/c2cccc3cc4ccccc4nc23)cc1
IC50 (MTT; 48 h): > 50 µM

c1ccc(Cc2nnc(-c3nn(Cc4ccccc4)c4ccccc34)o2)cc1
IC50 (48 h): 15.1 µM

O=C1CS/C(=N\c2ccccc2O)N1c1nnc(-c2ccc(C(F)(F)F)cc2/N=C2\SCC(=O)N2c2ccccc2O)s1
IC50 (MTT): 40.5 µM

O=[N+]([O-])c1cc(Br)c(O)c(C=NNc2ccc(Br)cc2)c1
IC50 (MTT; 24 h): 15.3 µM

O=C1C(=Nc2cccc(Cl)c2)c2ccccc2N1Cc1ccc([N+](=O)[O-])cc1
IC50 (MTT; 48 h): 0.84 µM

c1ccc(-c2cc(CNc3cccc4cccnc34)on2)nc1
IC50 (MTS; 72 h): > 100 µM

Cc1cccc(N=C2C(=O)Nc3ccccc32)c1
IC50 (MTT; 48 h): > 100 µM

Fc1ccc2c(-c3ncc(-c4ccccc4)o3)nn(Cc3ccccc3)c2c1
IC50 (48 h): 82.6 µM

Cc1cccc(N=C2C(=O)N(Cc3cccc(Cl)c3)c3ccccc32)c1
IC50 (MTT; 48 h): 7.13 µM

CC(=O)c1nc2ccccc2n1Cc1cn([C@@H]2O[C@H](CO)[C@H](O)[C@H](O)[C@H]2O)nn1
IC50 (LDH; 48 h): 8.68 µM
